Measured values from different studies.
Organism: Nakaseomyces glabratus
Observed: microbial growth
Strain: ATCC90030

O=C(O)c1nc2ccccc2c(=O)n1Cc1cn(-c2ccccc2Cl)nn1 — IC50 (broth dilution; 24 h): 266 µg/mL
C[C@@H]1[C@H](O)[C@@H](C)/C=C/C=C/C=C/C=C/C=C/C=C/C=C/[C@H](O[C@@H]2O[C@H](C)[C@@H](O)[C@H](N)[C@@H]2O)C[C@@H]2O[C@](O)(C[C@@H](O)C[C@@H](O)[C@H](O)CC[C@@H](O)C[C@@H](O)CC(=O)O[C@H]1C)C[C@H](O)[C@H]2C(=O)O — IC50: 390 nM
COc1cc(NC(C)CCCN)c2nc(C(C)(C)C)ccc2c1Oc1ccc(Cl)c(Cl)c1 (stereo not shown) — IC50: 19.4 µg/mL
CCCCCCCCCCCCCC(O)CC(O)CO (stereo not shown) — IC50 (broth dilution): > 200 µg/mL
CCCCCOc1c(OC)cc(NC(C)CCCNC(=O)C(N)Cc2cc3ccccc3[nH]2)c2nc(C(C)(C)C)ccc12 (stereo not shown) — IC50: 9.72 µg/mL
O=C(O)c1ccc(-n2cc(Cn3c(C(=O)O)nc4ccccc4c3=O)nn2)cc1 — IC50 (broth dilution; 24 h): 522 µg/mL
C#CCCCCCCCCCCCC(O)CC(O)CO (stereo not shown) — IC50 (broth dilution): > 200 µg/mL
CCOC(=O)c1nc2ccccc2c(=O)n1Cc1cn(-c2cccc(C)c2)nn1 — IC50 (broth dilution; 24 h): 395 µg/mL
CCCCCOc1c(OC)cc(NC(C)CCCNC(=O)C(N)C(C)CC)c2nc(C(C)(C)C)ccc12 (stereo not shown) — IC50: 15.2 µg/mL
C[C@@H]1[C@H](O)[C@@H](C)/C=C/C=C/C=C/C=C/C=C/C=C/C=C/[C@H](O[C@@H]2O[C@H](C)[C@@H](O)[C@H](N)[C@@H]2O)C[C@@H]2O[C@](O)(C[C@@H](O)C[C@@H](O)[C@H](O)CC[C@@H](O)C[C@@H](O)CC(=O)O[C@H]1C)C[C@H](O)[C@H]2C(=O)O — IC50 (broth dilution): 0.39 µg/mL
